Tests used:
[1] = tested on: P388; assay: Compound was tested for the effect on the formation of protein-DNA complex in P388 cells investigated by the K+/SDS method; format: functional, Mus musculus
Outline: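 Formation of topoisomerase–DNA (protein–DNA) complexes was measured in murine leukemia P388 cells by K+/SDS precipitation. Activity was reported as EC200.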

[2] = target: DNA topoisomerase II (Homo sapiens, UniProt P11388+Q02880); assay: Tested for inhibitory effect on topoisomerase-2 mediated DNA cleavage using super coiled pBR322 plasmid DNA; format: functional
[3] = species: Mus sp.; assay: Tested for toxicity in mice; format: organism-based; details: in vivo
Outline: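 Nude mice bearing subcutaneous MKN-45 human stomach cancer flank xenografts; dosing intravenous five times/week for 2 weeks, starting once tumors reached 0.2 cm³ or larger. Toxicity expressed as LD₁₀, the approximate dose lethal to 10% of animals on this schedule.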

[4] = target: T1, DNA topoisomerase 1 (Homo sapiens, UniProt P11387); assay: Inhibitory effect on topoisomerase-1 mediated DNA cleavage using supercoiled pBR322 plasmid DNA; format: functional
T1 sequence (P11387 whole entry): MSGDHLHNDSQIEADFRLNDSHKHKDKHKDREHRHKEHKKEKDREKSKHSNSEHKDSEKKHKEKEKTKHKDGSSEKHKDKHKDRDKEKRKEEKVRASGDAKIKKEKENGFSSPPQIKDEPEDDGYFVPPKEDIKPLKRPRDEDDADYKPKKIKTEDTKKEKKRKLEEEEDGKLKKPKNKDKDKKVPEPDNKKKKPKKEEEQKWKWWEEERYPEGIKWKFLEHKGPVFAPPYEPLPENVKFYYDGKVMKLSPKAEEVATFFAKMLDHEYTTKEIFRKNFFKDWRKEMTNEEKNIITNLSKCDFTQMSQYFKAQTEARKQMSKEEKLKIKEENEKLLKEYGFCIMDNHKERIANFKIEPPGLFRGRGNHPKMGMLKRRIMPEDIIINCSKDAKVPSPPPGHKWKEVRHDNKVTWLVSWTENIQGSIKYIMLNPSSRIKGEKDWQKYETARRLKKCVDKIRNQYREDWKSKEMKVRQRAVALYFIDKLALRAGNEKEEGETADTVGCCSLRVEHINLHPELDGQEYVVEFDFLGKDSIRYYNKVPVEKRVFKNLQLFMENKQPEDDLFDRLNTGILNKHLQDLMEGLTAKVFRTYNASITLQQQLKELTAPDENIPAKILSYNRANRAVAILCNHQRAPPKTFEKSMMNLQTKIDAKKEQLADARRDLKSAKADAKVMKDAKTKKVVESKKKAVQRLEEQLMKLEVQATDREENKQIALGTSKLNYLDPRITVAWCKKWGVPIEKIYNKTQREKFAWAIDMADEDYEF

[5] = tested on: P388; assay: The compound was tested for the cytotoxic activity against murine leukemia cells (P388); format: functional, cell-based; details: Mus musculus
Outline: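 The murine leukemia P388 cell line was used. Cytotoxicity was read out by a colorimetric tetrazolium–formazan assay.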

[6] = tested on: MKN-45; assay: Inhibitory activity against human stomach cancer cells MKN-45 in nude mice after intravenous dose
[7] = tested on: MKN-45; assay: Tested for cytotoxic activity against human stomach cancer cells (MKN-45); format: functional, cell-based
Outline: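 The human stomach cancer MKN-45 cell line was used. Cytotoxicity was read out by a colorimetric tetrazolium–formazan assay and by sulforhodamine B dye staining.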

[8] = tested on: MKN-45; assay: Ratio of compound toxicity to that of anticancer activity against human stomach cancer cells MKN-45 in mice; format: functional
Outline: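 MKN-45 human stomach cancer cells were implanted subcutaneously in a side flank of nude mice. Dosing began once tumors reached 0.2 cm³ or larger and was given intravenously five times per week for 2 weeks. GID75 is the approximate dose giving 75% tumor growth inhibition. LD10 is the approximate 10% lethal dose on the same schedule. Safety margin is LD10/GID75.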

[9] = target: Protein kinase C (PKC); assay: Inhibitory effect on protein kinase C using histone II-As as substrate; format: protein assay

EC50 [2] [nM] | SMILES | EC200 [1] [nM] | LD10 [3] [mg m**-2] | EC50 [4] [nM] | IC50 [5] [nM] | GID75 [6] [mg m**-2] | IC50 [7] [nM] | Saftey margin [8] | IC50 [9] [nM]
> 50000 | O=C1c2c(c3c4ccc(O)cc4n([C@@H]4O[C@@H](C(O)CO)[C@@H](O)[C@H]4O)c3c3[nH]c4cc(O)ccc4c23)C(=O)N1NC(CO)CO (some centres undefined) | 1700 |  | 20 | 14 |  | 29 |  | > 200000
> 50000 | O=C1c2c(c3c4ccc(O)cc4n([C@H]4O[C@H](CO)[C@@H](O)[C@@H]4O)c3c3[nH]c4cc(O)ccc4c23)C(=O)N1NC(CO)CO | 2600 |  | 100 | 8.5 |  | 43 |  | > 200000
> 50000 | O=C1c2c(c3c4ccc(O)cc4n([C@H]4O[C@H](CO)[C@H](O)[C@H]4O)c3c3[nH]c4cc(O)ccc4c23)C(=O)N1NC(CO)CO | 400 |  | 17 | 12 |  | 68 |  | > 200000
> 50000 | O=C1c2c(c3c4ccc(O)cc4n([C@@H]4O[C@H](CO)[C@@H](O[C@H]5O[C@H](CO)[C@@H](O)[C@H](O)[C@H]5O)[C@H](O)[C@H]4O)c3c3[nH]c4cc(O)ccc4c23)C(=O)N1NC(CO)CO | >10000 |  | > 3000 | 3.5 |  | 73 |  | > 200000
> 50000 | C[C@H]1O[C@@H](n2c3cc(O)ccc3c3c4c(c5c6ccc(O)cc6[nH]c5c32)C(=O)N(NC(CO)CO)C4=O)[C@H](O)[C@@H](O)[C@@H]1O | 6500 |  | 140 | 3 |  | 38 |  | 60000
 | O=C1c2c(c3c4ccc(O)cc4n([C@H]4O[C@H](CO)[C@@H](O)[C@@H](O)[C@H]4O)c3c3[nH]c4cc(O)ccc4c23)C(=O)N1NC(CO)CO | 1600 |  | 26 | 18 |  | 20 |  | 72000
 | O=C1c2c(c3c4ccc(O)cc4n([C@@H]4OC[C@@H](O)[C@H]4O)c3c3[nH]c4cc(O)ccc4c23)C(=O)N1NC(CO)CO |  |  | 40 | 2.4 |  | 37 |  | 12000
> 50000 | O=C1c2c(c3c4ccc(O)cc4n([C@H]4C[C@@H](O)[C@H](O)[C@@H](CO)O4)c3c3[nH]c4cc(O)ccc4c23)C(=O)N1NC(CO)CO | 3000 |  | 240 | 5.6 |  | 42 |  | 130000
> 50000 | O=C1c2c(c3c4ccc(O)cc4n([C@H]4C[C@H](O)[C@@H](CO)O4)c3c3[nH]c4cc(O)ccc4c23)C(=O)N1NC(CO)CO | 170 |  | 25 | 4.4 |  | 45 |  | 3000
 | O=C1c2c(c3c4ccc(O)cc4n([C@@H]4O[C@H](CO)[C@H](O)[C@H](O)[C@H]4O)c3c3[nH]c4cc(O)ccc4c23)C(=O)N1NC(CO)CO | >10000 |  | 140 | 7.1 |  | 9.3 |  | > 200000
> 50000 | O=C1c2c(c3c4ccc(O)cc4n([C@@H]4C[C@@H](O)[C@H](O)[C@@H](CO)O4)c3c3[nH]c4cc(O)ccc4c23)C(=O)N1NC(CO)CO | 1200 |  | 130 | 16 |  | 33 |  | 150000
> 50000 | O=C1c2c(c3c4ccc(O)cc4n([C@@H]4OC[C@@H](O)[C@H](O)[C@H]4O)c3c3[nH]c4cc(O)ccc4c23)C(=O)N1NC(CO)CO | 300 |  | 100 | 3.8 |  | 50 |  | > 200000
> 50000 | O=C1c2c(c3c4ccc(O)cc4n([C@@H]4O[C@H](CO)[C@@H](O)[C@@H]4O)c3c3[nH]c4cc(O)ccc4c23)C(=O)N1NC(CO)CO | 430 |  | 32 | 5.3 |  | 93 |  | 120000

SMILES | EC50 [2] [nM] | EC200 [1] [nM] | LD10 [3] [mg m**-2] | EC50 [4] [nM] | IC50 [5] [nM] | GID75 [6] [mg m**-2] | IC50 [7] [nM] | Saftey margin [8] | IC50 [9] [nM]
O=C1c2c(c3c4ccc(O)cc4n([C@@H]4O[C@H](CO)[C@H](O)[C@H]4O)c3c3[nH]c4cc(O)ccc4c23)C(=O)N1NC(CO)CO | > 50000 | 60 | 420 | 17 | 0.96 | 300 | 6 | 1.4 | > 200000
O=C1c2c(c3c4ccc(O)cc4n([C@H]4O[C@H](CO)[C@@H](O)[C@H]4O)c3c3[nH]c4cc(O)ccc4c23)C(=O)N1NC(CO)CO | > 50000 | 450 | 1000 | 30 | 19 | 540 | 130 | 1.9 | 21000
O=C1c2c(c3c4ccc(O)cc4n([C@@H]4O[C@H](C(O)CO)[C@@H](O)[C@H]4O)c3c3[nH]c4cc(O)ccc4c23)C(=O)N1NC(CO)CO (some centres undefined) | > 50000 | 2000 | 370 | 42 | 17 | 260 | 70 | 1.4 | > 200000
O=C1c2c(c3c4ccc(O)cc4n([C@@H]4O[C@H](CO)[C@@H](O)[C@@H](O)[C@H]4O)c3c3[nH]c4cc(O)ccc4c23)C(=O)N1NC(CO)CO | > 50000 | 160 | 990 | 26 | 13 | 440 | 33 | 2.3 | 17000
O=C1c2c(c3c4ccc(O)cc4n([C@H]4O[C@H](CO)[C@@H](O)[C@H](O)[C@H]4O)c3c3[nH]c4cc(O)ccc4c23)C(=O)N1NC(CO)CO | > 50000 | 450 | 170 | 300 | 19 | 110 | 8.5 | 1.5 | 23000
O=C1c2c(c3c4ccc(O)cc4n([C@@H]4O[C@H](CO)[C@@H](O)[C@H](O)[C@H]4O)c3c3[nH]c4cc(O)ccc4c23)C(=O)N1NC(CO)CO [EDOTECARIN] | > 50000 | 100 | > 1600 | 51 | 1.5 | 45 | 4.8 | >36 | 200000
O=C1c2c(c3c4ccc(O)cc4n([C@@H]4O[C@H](CO)[C@@H](O)[C@H]4O)c3c3[nH]c4cc(O)ccc4c23)C(=O)N1NC(CO)CO | > 50000 | 32 | 570 | 8 | 1.8 | 290 | 50 | 2 | 20000
O=C1c2c(c3c4ccc(O)cc4n([C@@H]4O[C@H](CO)[C@@H](O)[C@H](O)[C@@H]4O)c3c3[nH]c4cc(O)ccc4c23)C(=O)N1NC(CO)CO | > 50000 | >10000 |  | 230 | 36 |  | 63 |  | 20000
O=C1c2c(c3c4ccc(O)cc4n([C@H]4O[C@H](CO)[C@@H](O)[C@H](O)[C@@H]4O)c3c3[nH]c4cc(O)ccc4c23)C(=O)N1NC(CO)CO | > 50000 | 930 |  | 80 | 15 |  | 23 |  | 50000

Source: ChEMBL document CHEMBL1133404, “Synthesis and biological activities of NB-506 analogues modified at the glucose group” (Bioorg Med Chem Lett, 2000)
